# In PMC2834874 (Bioorganic & medicinal chemistry letters, 2010):
# Columns and labels:
# Type in all cases: cell-based
# M1 [1] = biological target: T1, M1 (Homo sapiens, UniProt P11229); assay: ACh CRC fold-shift experiments, calcium mobilization in M1 CHO cells
# T1 sequence (P11229 1-460): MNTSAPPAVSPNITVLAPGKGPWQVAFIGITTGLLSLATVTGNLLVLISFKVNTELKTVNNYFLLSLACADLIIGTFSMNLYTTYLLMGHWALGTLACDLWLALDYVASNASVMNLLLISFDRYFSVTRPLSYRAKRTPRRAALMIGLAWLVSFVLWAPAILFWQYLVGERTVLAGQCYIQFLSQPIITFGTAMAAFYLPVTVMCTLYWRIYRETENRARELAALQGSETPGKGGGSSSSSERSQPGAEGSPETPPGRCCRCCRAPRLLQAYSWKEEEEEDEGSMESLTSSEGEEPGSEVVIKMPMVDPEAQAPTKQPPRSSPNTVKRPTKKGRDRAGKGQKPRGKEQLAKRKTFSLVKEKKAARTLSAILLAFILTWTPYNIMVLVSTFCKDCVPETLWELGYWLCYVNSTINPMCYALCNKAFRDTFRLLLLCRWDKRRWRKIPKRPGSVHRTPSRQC
# Procedure, shortened: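 ACh concentration-response curve run alone and with the test compound at 10 μM or 30 μM. Intracellular calcium mobilization measured in CHO cells expressing M1. The fold leftward shift of the ACh curve is taken, and intrinsic allosteric agonism is recorded from the response to compound alone. Values are means of at least three independent determinations.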
# M5 = biological target: T2, M5 (Homo sapiens, UniProt P08912); assay: Potentiation of ~EC20 ACh, calcium mobilization in M5 CHO cells
# T2 sequence (P08912 1-532): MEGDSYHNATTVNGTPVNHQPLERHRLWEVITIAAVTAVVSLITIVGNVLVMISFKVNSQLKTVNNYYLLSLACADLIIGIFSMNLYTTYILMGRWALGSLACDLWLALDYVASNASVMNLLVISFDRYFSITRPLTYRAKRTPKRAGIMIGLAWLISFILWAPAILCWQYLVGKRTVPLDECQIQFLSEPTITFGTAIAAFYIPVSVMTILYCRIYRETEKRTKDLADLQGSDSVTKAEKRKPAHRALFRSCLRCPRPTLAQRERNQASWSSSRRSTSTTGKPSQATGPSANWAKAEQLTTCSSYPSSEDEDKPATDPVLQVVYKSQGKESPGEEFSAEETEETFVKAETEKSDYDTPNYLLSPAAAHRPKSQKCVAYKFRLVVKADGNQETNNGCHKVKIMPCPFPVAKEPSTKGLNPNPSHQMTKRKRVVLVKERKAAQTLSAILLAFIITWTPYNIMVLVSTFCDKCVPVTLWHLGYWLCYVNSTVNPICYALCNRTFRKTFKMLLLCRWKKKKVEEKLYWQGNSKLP
# Procedure, shortened: (§1)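 Potentiation of an ~EC20 ACh response read as intracellular calcium mobilization in CHO cells expressing single receptor subtypes. M2 and M4 lines are co-transfected with chimeric Gqi5 to couple to calcium, while M3 and M5 lines are used directly. Data are means of independent determinations.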
# M3 = M3 (Homo sapiens, UniProt P20309); assay: Potentiation of ~EC20 ACh, calcium mobilization in M3 CHO cells
# Procedure, shortened: as §1
# M4 = biological target: T3, M4 (Homo sapiens, UniProt P08173); assay: Potentiation of ~EC20 ACh, calcium mobilization in M4/Gqi5 CHO cells; conditions: up to 30 μM
# T3 sequence (P08173 1-479): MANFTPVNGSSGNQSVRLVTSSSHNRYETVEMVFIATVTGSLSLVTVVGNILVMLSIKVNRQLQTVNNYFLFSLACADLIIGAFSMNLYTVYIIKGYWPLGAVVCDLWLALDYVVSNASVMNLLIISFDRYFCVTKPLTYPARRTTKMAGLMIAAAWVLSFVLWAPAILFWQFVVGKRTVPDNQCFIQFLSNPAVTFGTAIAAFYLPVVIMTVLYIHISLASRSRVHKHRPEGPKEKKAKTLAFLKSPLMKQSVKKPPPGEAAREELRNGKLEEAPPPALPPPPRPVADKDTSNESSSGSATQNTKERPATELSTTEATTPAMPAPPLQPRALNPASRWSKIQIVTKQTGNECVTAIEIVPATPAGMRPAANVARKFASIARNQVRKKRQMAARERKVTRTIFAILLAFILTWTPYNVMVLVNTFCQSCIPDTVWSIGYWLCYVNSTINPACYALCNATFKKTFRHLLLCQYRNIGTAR
# Procedure, shortened: as §1
# M1 [2] = biological target: T1, M1; conditions: M1 EC50 ratio
# M2 = biological target: T4, M2 (Homo sapiens, UniProt P08172); assay: Potentiation of ~EC20 ACh, calcium mobilization in M2/Gqi5 CHO cells; conditions: up to 30 μM
# T4 sequence (P08172 1-466): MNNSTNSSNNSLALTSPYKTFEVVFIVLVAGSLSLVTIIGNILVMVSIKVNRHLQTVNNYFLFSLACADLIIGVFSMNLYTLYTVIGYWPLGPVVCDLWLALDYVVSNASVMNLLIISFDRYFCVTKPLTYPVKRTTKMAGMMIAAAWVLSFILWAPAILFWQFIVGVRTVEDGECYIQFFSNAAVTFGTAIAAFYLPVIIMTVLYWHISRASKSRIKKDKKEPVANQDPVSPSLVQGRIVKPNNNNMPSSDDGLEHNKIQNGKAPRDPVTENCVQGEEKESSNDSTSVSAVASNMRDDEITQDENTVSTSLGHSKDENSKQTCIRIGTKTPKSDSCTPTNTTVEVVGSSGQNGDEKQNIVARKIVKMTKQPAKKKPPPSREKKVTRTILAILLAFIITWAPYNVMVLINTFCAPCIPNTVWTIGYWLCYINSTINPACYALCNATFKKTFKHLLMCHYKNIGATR
# Procedure, shortened: as §1
# M3, sequence (P20309 whole entry): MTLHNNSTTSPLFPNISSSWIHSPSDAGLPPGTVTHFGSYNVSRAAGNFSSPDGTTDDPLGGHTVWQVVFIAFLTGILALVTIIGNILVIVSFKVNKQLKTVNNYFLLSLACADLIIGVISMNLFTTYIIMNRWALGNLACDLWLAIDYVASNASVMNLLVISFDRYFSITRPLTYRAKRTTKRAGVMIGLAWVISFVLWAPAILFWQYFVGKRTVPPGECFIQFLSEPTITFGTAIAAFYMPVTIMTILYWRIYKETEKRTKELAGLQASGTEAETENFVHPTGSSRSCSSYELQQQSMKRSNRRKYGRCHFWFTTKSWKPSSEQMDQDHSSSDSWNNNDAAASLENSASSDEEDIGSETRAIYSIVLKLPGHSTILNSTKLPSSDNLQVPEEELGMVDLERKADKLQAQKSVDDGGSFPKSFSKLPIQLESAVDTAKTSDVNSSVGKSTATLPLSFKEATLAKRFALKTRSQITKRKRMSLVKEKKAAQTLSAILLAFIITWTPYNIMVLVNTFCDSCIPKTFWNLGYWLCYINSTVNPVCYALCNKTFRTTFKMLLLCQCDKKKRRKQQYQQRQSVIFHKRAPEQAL
Fold-shift of the ACh CRC at M5 (M1 [1]; 10 μM compound),"intrinsic allosteric agonism (M1 [1]; M1 fold-shift experiment, at 30 μM) [%]",selectivity versus M5 (M5; CRC in presence of ~EC20 ACh),selectivity versus M3 (M3; CRC in presence of ~EC20 ACh),Fold-shift of the ACh CRC at M5 (M1 [1]; 30 μM compound),activation of M5 (M5; up to 30 μM),activation of M4 (M4),increase in potency over VU0365137 (9a) (M1 [2]),activation of M2 (M2),activation of M3 (M3; up to 30 μM),Compound
approximately 5 fold,~30,good selectivity,good selectivity,–,–,–,–,–,–,Cn1cc(-c2ccc(CN3C(=O)C(=O)c4ccccc43)cc2)cn1 [Compound 9a]
–,–,–,–,approximately 3 fold,minimal/no activation,minimal/no activation,three-fold increase,minimal/no activation,minimal/no activation,Cn1cc(-c2ccc(CN3C(=O)C(=O)c4ccccc43)c(F)c2)cn1 [Compound 12a]
